Measurements as given in PubChem BioAssay AID489015 (The Scripps Research Institute Molecular Screening Center, 2010).
Calls of active or inactive are those of the source.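 How the source made its calls: active means malaria parasite growth inhibition in red cells reaching a set limit in at least one replicate; inactive means below that limit in every replicate.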

These molecules were tested on P. falciparum 3D7 in RBCs, 3H-hypoxanthine incorporation, 48 h (assay: P. falciparum growth inhibition in erythrocytes, late-stage follow-up, M18AAP inhibitor project, cell-based, radiolabel, RBCs, powder samples (AID 489015)). Details: at 10 µM; active compounds read high.
Method in brief: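 Assay system – P. falciparum 3D7 in erythrocytes · Also added – 3H-hypoxanthine, 0.5 µCi/well · Compound – 10 µM single dose, DMSO ≤1% · Incubation – 48 h compound exposure, 37 °C, 5% CO2, 5% O2 · Signal – 3H-hypoxanthine uptake, beta counting · Repeats – triplicate wells, 2-3 experiments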

| Structure (SMILES) | growth inhibition |
| --- | --- |
| COc1ccc(Cl)cc1NC(=O)Nn1cnnc1 | 5.83% (inactive) |
| COC(=O)CN(n1cnnc1)S(=O)(=O)c1ccc(C)cc1 | 0% (inactive) |
| Cc1cc(=O)[nH]c(SCC(=O)c2ccc(O)c(O)c2)n1 | 0.833% (inactive) |
| O=c1[nH]c(=S)[nH]c(O)c1/C=C1\C=c2ccccc2=N1 | 2.67% (inactive) |
| Cc1nc2ccccn2c1C(=O)NNC(=O)Nc1ccccc1 | 0.667% (inactive) |
| CCOC(=O)C1=C(CS(=O)(=O)c2ccc(F)cc2)NC(=O)NC1c1ccc(O)c(O)c1 (stereo unspecified) | 0.667% (inactive) |
| O=[N+]([O-])c1cc([N+](=O)[O-])c2cccnc2c1Oc1ccccc1O | 13.4% (inactive) |
| CS(=O)(=O)c1ccc2c(c1)sc1nc(=O)c(/C=C3/C=CC(=O)C(O)=C3)c(N)n12 | 22.6% (inactive) |
| O=C(Nc1ccc(Br)cc1Cl)Nn1cnnc1 | 4.67% (inactive) |
| O=C(Nc1cccc(C(F)(F)F)c1)Nn1cnnc1 | 0% (inactive) |
| Oc1ccc(/C=C/c2cc(O)cc(O)c2)cc1 | 1.33% (inactive) |
| O=C(Nc1ccc([N+](=O)[O-])cc1)Nn1cnnc1 | 28.7% (inactive) |
| O=C(Nc1ccc(Cl)cc1Cl)Nn1cnnc1 | 0% (inactive) |
| CC1(C)CC2(CC(c3ccccc3F)c3ccc(O)c(O)c3O2)NC(=S)N1 (stereo unspecified) | 0.167% (inactive) |
| O=C(Nc1cccc(Cl)c1Cl)Nn1cnnc1 | 1% (inactive) |
| Cc1nc(-c2ccc(O)c(O)c2)cs1 | 0.778% (inactive) |
| CC1=NNC(=O)/C1=C\c1cn(-c2ccccc2)nc1-c1ccc(F)cc1 | 20.7% (inactive) |
| COc1cc([N+](=O)[O-])ccc1NC(=O)Nn1cnnc1 | 0% (inactive) |
| O=c1c2c([N+](=O)[O-])cc([N+](=O)[O-])cc2sn1Cc1ccccc1 | 5.11% (inactive) |
| O=C(Nc1cc(Cl)ccc1Cl)Nn1cnnc1 | 1.5% (inactive) |
| O=C(O)c1cn[nH]c1-n1cnnn1 | 3.83% (inactive) |
| Br/C(C=Nn1cnnc1)=C\c1ccccc1 | 71.8% |
| COC(=O)CN(n1cnnc1)S(=O)(=O)c1ccccc1Cl | 4.5% (inactive) |
| COc1cc(Br)cc(/C=N/c2ncn[nH]2)c1O | 4.83% (inactive) |
| O=C(CSc1nc2ccccc2c(=O)[nH]1)c1ccc(O)c(O)c1 | 8.89% (inactive) |
| O=C(CSc1ncn[nH]1)OCN1C(=O)c2ccccc2C1=O | 3% (inactive) |

| Structure (SMILES) | growth inhibition |
| --- | --- |
| O=C(Nc1ccccc1Cl)Nn1cnnc1 | 7.83% (inactive) |
| O=C(CSc1nn(-c2ccccc2)c(=S)s1)Nn1cnnc1 | 0% (inactive) |
| NCCc1ccc(O)c(O)c1 | 0.5% (inactive) |
| Oc1cc(O)c2c(c1)O[C@H](c1ccc(O)c(O)c1)[C@H](O)C2 | 1% (inactive) |
| O=C(COc1ccccc1C(=O)N/N=C/c1ccc(O)c(O)c1)N/N=C/c1ccc(O)c(O)c1 | 66% |
| COc1cccc2c(SCC(=O)N/N=C/c3ccc(O)c(O)c3)cc(C)nc12 | 1.5% (inactive) |
| Oc1ccc(C2=Nn3c(nnc3-c3ccco3)SC2)cc1O | 20.8% (inactive) |
| O=C(CSc1ncn[nH]1)Nc1nc(-c2ccccc2)ns1 | 4.5% (inactive) |
| COc1ccc(NC(=O)NNC(=O)CCc2ccc(O)c(O)c2)cc1OC | 5.67% (inactive) |
| S=C(Nc1cc(Cl)ccc1Cl)Nn1cnnc1 | 0% (inactive) |
| Cc1cccc(NC(=S)Nn2cnnc2)c1C | 16.5% (inactive) |
| COC(=O)c1cc(C(=O)Nn2cnnc2)cc([N+](=O)[O-])c1 | 0% (inactive) |
| COC(=O)CN(n1cnnc1)S(=O)(=O)c1ccccc1 | 1.67% (inactive) |
| COc1ccc2nc(C)cc(SCC(=O)N/N=C/c3ccc(O)c(O)c3)c2c1 | 3.22% (inactive) |
| OC(Cn1cnnc1)c1ccccc1 (stereo unspecified) | 0% (inactive) |
| O=C(O)CSc1ncn[nH]1 | 2.83% (inactive) |
| CN1CCc2cccc3c2[C@@H]1Cc1ccc(O)c(O)c1-3 | 87% |
| CCC(C)c1ccc(O)c(N)c1 (stereo unspecified) | 95.1% |
| COc1ccc(C(=O)n2cnnc2N)cc1 | 2.5% (inactive) |
| Cc1ccc(NC(=S)Nn2cnnc2)c(C)c1 | 0% (inactive) |
| Cc1ccc(-n2c(O)c(/C=N/n3cnnc3)c3ccccc3c2=O)cc1 | 3.33% (inactive) |
| Cc1ccc(Cl)cc1NC(=S)Nn1cnnc1 | 0% (inactive) |
| COc1cc([N+](=O)[O-])ccc1NC(=S)Nn1cnnc1 | 8.67% (inactive) |
| Cc1cc(OCC(=O)Nn2cnnc2)ccc1Br | 3.67% (inactive) |
| O=c1[nH]c(CSc2ncn[nH]2)nc2ccccc12 | 1.83% (inactive) |
| Cc1cc(C)cc(C(=O)n2cnnc2N)c1 | 44.8% |

| Structure (SMILES) | growth inhibition |
| --- | --- |
| Cc1cc(C)n2c(=S)[nH]nc2n1 | 35.6% |
| CCc1ccccc1NC(=S)Nn1cnnc1 | 0% (inactive) |
| Cc1ccc(Cl)cc1NC(=O)Nn1cnnc1 | 2.5% (inactive) |
| CCN(CC)S(=O)(=O)c1ccc(C(=O)Nn2cnnc2)cc1 | 0.5% (inactive) |
| Oc1ccc(-c2cn3ccccc3n2)cc1O | 5.33% (inactive) |
| O=C(Nn1cnnc1)c1ccccc1-c1ccccc1 | 0.5% (inactive) |
| Nc1nncn1C(=O)CCCOc1ccc(Cl)cc1Cl | 3.17% (inactive) |
| O=C(Nn1cnnc1)c1csc2ccccc12 | 0% (inactive) |
| CN1C(=O)N(c2cccc3ccccc23)C(n2cncn2)C1(C)C (stereo unspecified) | 0% (inactive) |
| COc1cccc(-c2cc(C(=O)Nn3cnnc3)c3ccccc3n2)c1 | 7.11% (inactive) |
| O=S(=O)(Nn1cnnc1)c1ccccc1 | 3% (inactive) |
| CC1(C)CC(=O)c2c(oc3cc(O)c(O)cc23)C1 | 2.83% (inactive) |
| O=C(NC(=S)Nn1cnnc1)c1ccccc1Br | 0% (inactive) |
| O=C(Nc1ccc(Cl)c(Cl)c1)Nn1cnnc1 | 5.67% (inactive) |
| Cc1c(Cl)cccc1NC(=O)Nn1cnnc1 | 9.17% (inactive) |
| CC(C)n1c(SCC(=O)Nc2nncs2)nnc1-c1ccco1 | 1.33% (inactive) |
| O=C(CNC(=O)c1ccccc1)NCCc1ccc(O)c(O)c1 | 0.333% (inactive) |
| Oc1ccc(-c2csc(-c3cccnc3)n2)cc1O | 7.67% (inactive) |
| Oc1ccc(-c2csc(-c3ccccc3)n2)cc1O | 20.6% |
| O=C(O)c1ccc(O)c(O)c1 | 7.17% (inactive) |
| Oc1ccc(CCNc2c3ccccc3nc3ccccc23)cc1O | 96.3% |
| Cc1ccc([N+](=O)[O-])cc1-c1[nH]c(-c2ccc(O)c(O)c2)nc1-c1ccccc1 | 4.11% (inactive) |
| O=c1c(O)c(-c2ccc(O)c(O)c2)oc2cc(O)cc(O)c12 | 0% (inactive) |
| O=C(CSc1nnc(-c2ccccc2)o1)Nn1cnnc1 | 11% (inactive) |
